# Experimental data taken from ChEMBL document CHEMBL1126317, “2-(aminoalkyl)-5-nitropyrazolo[3,4,5-kl]acridines, a new class of anticancer agents” (1992).
# The source made the active and inactive calls. The calls are words filed in the database; no cut-off is given here.
# Experiments:
# [1] = system: L1210; experiment: In vitro antitumor activity against L1210 leukemia cell line.; format: functional; conditions: Mus musculus, read-out: ID50 (the source's name)
# [2] = system: Mus musculus; experiment: In vivo antitumor activity of the compound(ip, 100 mg/kg for 5 days) against CD2F1 mice implanted intraperitoneally with P388 leukemia cells.; format: functional; conditions: route intraperitoneal
# [3] = system: Mus musculus; experiment: In vivo antitumor activity of the compound(ip, 25 mg/kg for 5 days) against CD2F1 mice implanted intraperitoneally with P388 leukemia cells.; conditions: route intraperitoneal
# [4] = system: Mus musculus; experiment: In vivo antitumor activity of the compound(ip, 25 mg/kg for 5 days) against CD2F1 mice implanted intraperitoneally with P388 leukemia cells; Day 30 survivors=1/6; conditions: route intraperitoneal
# [5] = system: Mus musculus; experiment: In vivo antitumor activity of the compound(ip, 50 mg/kg for 5 days) against CD2F1 mice implanted intraperitoneally with P388 leukemia cells; Day 30 survivors=1/6; format: functional; conditions: route intraperitoneal
# [6] = system: Mus musculus; experiment: In vivo antitumor activity of the compound(ip, 50 mg/kg for 5 days) against CD2F1 mice implanted intraperitoneally with P388 leukemia cells.; format: functional; conditions: route intraperitoneal
# [7] = Ratio of the ID50's showing antitumor activity against HCT-8 and L1210 leukemia cell lines.; format: functional
# How it was run: (§1)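 Ratio taken as ID50 in HCT-8 cells divided by ID50 in L1210 cells, both ID50s expressed as molar concentrations.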
# [8] = system: HCT-8; experiment: In vitro antitumor activity against HCT-8 colon cancer cell line.; format: functional; conditions: Homo sapiens, read-out: ID50 (the source's name)
# [9] = system: Mus musculus; experiment: In vivo antitumor activity of the compound(ip, 25 mg/kg for 5 days) against CD2F1 mice implanted intraperitoneally with P388 leukemia cells.; format: functional; conditions: route intraperitoneal
# [10] = Ratio of the ID50's showing antitumor activity against HCT-8 and L1210 leukemia cell lines; format: functional; how it was run: as §1
# [11] = system: Mus musculus; experiment: In vivo antitumor activity of the compound(ip, 25 mg/kg for 5 days) against CD2F1 mice implanted intraperitoneally with P388 leukemia cells; Day 30 survivors=2/6; format: functional; conditions: route intraperitoneal
# [12] = system: HCT-8; experiment: In vitro antitumor activity against HCT-8 human colon line; IA= Inactive; format: functional, cell-based
# [13] = system: L1210; experiment: In vitro antitumor activity against L1210 leukemia cell line; IA= Inactive; format: functional, cell-based; conditions: Mus musculus
# [14] = system: Mus musculus; experiment: In vivo antitumor activity of the compound(ip, 6 mg/kg for 5 days) against CD2F1 mice implanted intraperitoneally with P388 leukemia cells; Day 30 survivors=1/6; format: functional; conditions: route intraperitoneal
# [15] = system: Mus musculus; experiment: In vivo antitumor activity of the compound(ip, 6 mg/kg for 5 days) against CD2F1 mice implanted intraperitoneally with P388 leukemia cells.; format: functional; conditions: route intraperitoneal
# [16] = system: Mus musculus; experiment: In vivo antitumor activity of the compound(ip, 12.5 mg/kg for 5 days) against CD2F1 mice implanted intraperitoneally with P388 leukemia cells; Day 30 survivors=1/6; format: functional; conditions: route intraperitoneal
# [17] = system: Mus musculus; experiment: In vivo antitumor activity of the compound(ip, 3.12 mg/kg for 5 days) against CD2F1 mice implanted intraperitoneally with P388 leukemia cells; Day 30 survivors=2/6; format: functional; conditions: route intraperitoneal
# [18] = system: Mus musculus; experiment: In vivo antitumor activity of the compound(ip, 3.12 mg/kg for 5 days) against CD2F1 mice implanted intraperitoneally with P388 leukemia cells.; format: functional; conditions: route intraperitoneal
# [19] = system: Mus musculus; experiment: In vivo antitumor activity of the compound(ip, 12.5 mg/kg for 5 days) against CD2F1 mice implanted intraperitoneally with P388 leukemia cells.; format: functional; conditions: route intraperitoneal
# [20] = system: Mus musculus; experiment: In vivo antitumor activity of the compound(ip, 3.12 mg/kg for 5 days) against CD2F1 mice implanted intraperitoneally with P388 leukemia cells; Day 30 survivors=3/6; format: functional; conditions: route intraperitoneal
# [21] = system: Mus musculus; experiment: In vivo antitumor activity of the compound(ip, 25 mg/kg for 5 days) against CD2F1 mice implanted intraperitoneally with P388 leukemia cells; Day 30 survivors=1/6; format: functional; conditions: route intraperitoneal
# [22] = system: Mus musculus; experiment: In vivo antitumor activity of the compound(ip, 6.25 mg/kg for 5 days) against CD2F1 mice implanted intraperitoneally with P388 leukemia cells.; format: functional; conditions: route intraperitoneal
compound,measurement,setting,value
CCN(CC)CCN1Nc2c3cc(C)ccc3nc3c([N+](=O)[O-])ccc1c23.CS(=O)(=O)O,IC50,[1],860 nM
same,T/C,[2],136%
C=CCOc1ccc2nc3c([N+](=O)[O-])ccc4c3c(c2c1)NN4CCN(CC)CC.CS(=O)(=O)O,IC50,[1],580 nM
same,T/C,[3],258%
same,Activity,[4],1
CCNCCN1Nc2c3cc(OC)ccc3nc3c([N+](=O)[O-])ccc1c23.CS(=O)(=O)O,IC50,[1],210 nM
same,Activity,[5],1
same,T/C,[6],240%
same,Ratio,[7],0.57
same,IC50,[8],120 nM
CCN(CC)CCN1Nc2c3cc(OC)ccc3nc3c([N+](=O)[O-])ccc1c23.CS(=O)(=O)O,IC50,[1],470 nM
same,T/C,[9],242%
same,IC50,[8],120 nM
same,Ratio,[10],0.26
COc1ccc2c(c1)-c1nn(CCCN(C)C)c3ccc([N+](=O)[O-])c(c13)N2.CS(=O)(=O)O,Activity,[11],2
same,Ratio,[7],0.33
COc1ccc2c(c1)-c1nn(CCCl)c3ccc([N+](=O)[O-])c(c13)N2,ID50,[12],inactive
same,ID50,[13],inactive
CCN(CC)CCN1Nc2c3c(Cl)c(O)ccc3nc3c([N+](=O)[O-])ccc1c23.CS(=O)(=O)O,IC50,[1],0.39 nM
same,Activity,[14],1
same,T/C,[15],196%
CCOc1ccc2c(c1)-c1nn(CCN(C)C)c3ccc([N+](=O)[O-])c(c13)N2.CS(=O)(=O)O,Activity,[16],1
CC(=O)Oc1ccc2nc3c([N+](=O)[O-])ccc4c3c(c2c1)NN4CCCN(C)C.CS(=O)(=O)O,IC50,[1],1.9 nM
same,Activity,[17],2
same,T/C,[18],252%
CCN(CC)CCN1Nc2c3ccc(OCc4ccccc4)cc3nc3c([N+](=O)[O-])ccc1c23.CS(=O)(=O)O,IC50,[1],180 nM
same,T/C,[19],87%
CCN(CC)CCN1Nc2c3cc4c(cc3nc3c([N+](=O)[O-])ccc1c23)OCO4.CS(=O)(=O)O,IC50,[1],160 nM
same,T/C,[6],173%
CN(C)CCN1Nc2c3cc(OC(=O)C(C)(C)C)ccc3nc3c([N+](=O)[O-])ccc1c23.CS(=O)(=O)O,IC50,[1],2.9 nM
same,Activity,[17],2
same,T/C,[18],236%
CCN(CC)CCN1Nc2c3cc(OC)c(OC)cc3nc3c([N+](=O)[O-])ccc1c23.CS(=O)(=O)O,IC50,[1],1100 nM
same,T/C,[2],126%
CCCOc1ccc2c(c1)-c1nn(CCN(CC)CC)c3ccc([N+](=O)[O-])c(c13)N2.CS(=O)(=O)O,IC50,[1],460 nM
same,Activity,[11],2
same,T/C,[9],273%
CCN(CC)CCN1Nc2c3cc(OC)cc(OC)c3nc3c([N+](=O)[O-])ccc1c23.CS(=O)(=O)O,IC50,[1],760 nM
same,T/C,[6],88%
CCOc1ccc2c(c1)-c1nn(CCN(CC)CC)c3ccc([N+](=O)[O-])c(c13)N2.CS(=O)(=O)O,IC50,[1],790 nM
same,T/C,[19],220%
CC(=O)Oc1ccc2nc3c([N+](=O)[O-])ccc4c3c(c2c1)NN4CCN(C)C.CS(=O)(=O)O,IC50,[1],1.2 nM
same,Activity,[20],3
same,T/C,[18],265%
CCCCOc1ccc2c(c1)-c1nn(CCNCCO)c3ccc([N+](=O)[O-])c(c13)N2.CS(=O)(=O)O,IC50,[1],650 nM
same,T/C,[19],175%
CCOc1ccc2c(c1)-c1nn(CCCN(C)C)c3ccc([N+](=O)[O-])c(c13)N2.CS(=O)(=O)O,IC50,[1],220 nM
same,T/C,[19],236%
CCN(CC)CCN1Nc2c3cc(N(C)C)ccc3nc3c([N+](=O)[O-])ccc1c23.CS(=O)(=O)O,IC50,[1],900 nM
same,Activity,[21],1
same,T/C,[9],178%
CCN(CC)CCN1Nc2c3cc(OC)c(Cl)cc3nc3c([N+](=O)[O-])ccc1c23.CS(=O)(=O)O,IC50,[1],270 nM
same,T/C,[9],112%
CCN(CC)CCN1Nc2c3ccccc3nc3c([N+](=O)[O-])ccc1c23.CS(=O)(=O)O,IC50,[1],190 nM
same,T/C,[22],165%
Cc1ccc2c(c1)-c1nn(CCNCCO)c3ccc([N+](=O)[O-])c(c13)N2.Cl,T/C,[6],115%
Cl.O=[N+]([O-])c1ccc2c3c(c4ccccc4nc13)NN2CCNCCO,IC50,[1],220 nM
same,T/C,[9],235%
